Reference: PubChem BioAssay AID492978 (The Scripps Research Institute Molecular Screening Center, 2010)
Activity calls are given as the source filed them.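 How the source made its calls: active means inhibition of the malaria parasite aminopeptidase at 45% or more; inactive means inhibition below 45%.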

Molecular target: Aminopeptidase N (Plasmodium falciparum (isolate 3D7)) (UniProt O96935)
Experiment: P. falciparum M1 aminopeptidase enzyme inhibition – biochemical, fluorescence, recombinant enzyme, assay provider, late-stage follow-up (AID 492978)
Details: recombinant PfM1AAP, H-Leu-NHMec fluorescence; at 5 µM; hits give high values
In short: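 Material: recombinant P. falciparum M1 aminopeptidase / Medium: Tris-HCl buffer pH 7.5, 25 mM / Reagent: fluorogenic substrate H-Leu-NHMec at 50 µM final / Timing: 10 min preincubation, 30 min kinetic reading / Technique: kinetic fluorescence, excitation 370 nm, emission 460 nm / Benchmarks: no-inhibitor enzyme wells and no-enzyme background wells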

Aminopeptidase N (Plasmodium falciparum (isolate 3D7)), sequence (O96935 whole entry, looked up): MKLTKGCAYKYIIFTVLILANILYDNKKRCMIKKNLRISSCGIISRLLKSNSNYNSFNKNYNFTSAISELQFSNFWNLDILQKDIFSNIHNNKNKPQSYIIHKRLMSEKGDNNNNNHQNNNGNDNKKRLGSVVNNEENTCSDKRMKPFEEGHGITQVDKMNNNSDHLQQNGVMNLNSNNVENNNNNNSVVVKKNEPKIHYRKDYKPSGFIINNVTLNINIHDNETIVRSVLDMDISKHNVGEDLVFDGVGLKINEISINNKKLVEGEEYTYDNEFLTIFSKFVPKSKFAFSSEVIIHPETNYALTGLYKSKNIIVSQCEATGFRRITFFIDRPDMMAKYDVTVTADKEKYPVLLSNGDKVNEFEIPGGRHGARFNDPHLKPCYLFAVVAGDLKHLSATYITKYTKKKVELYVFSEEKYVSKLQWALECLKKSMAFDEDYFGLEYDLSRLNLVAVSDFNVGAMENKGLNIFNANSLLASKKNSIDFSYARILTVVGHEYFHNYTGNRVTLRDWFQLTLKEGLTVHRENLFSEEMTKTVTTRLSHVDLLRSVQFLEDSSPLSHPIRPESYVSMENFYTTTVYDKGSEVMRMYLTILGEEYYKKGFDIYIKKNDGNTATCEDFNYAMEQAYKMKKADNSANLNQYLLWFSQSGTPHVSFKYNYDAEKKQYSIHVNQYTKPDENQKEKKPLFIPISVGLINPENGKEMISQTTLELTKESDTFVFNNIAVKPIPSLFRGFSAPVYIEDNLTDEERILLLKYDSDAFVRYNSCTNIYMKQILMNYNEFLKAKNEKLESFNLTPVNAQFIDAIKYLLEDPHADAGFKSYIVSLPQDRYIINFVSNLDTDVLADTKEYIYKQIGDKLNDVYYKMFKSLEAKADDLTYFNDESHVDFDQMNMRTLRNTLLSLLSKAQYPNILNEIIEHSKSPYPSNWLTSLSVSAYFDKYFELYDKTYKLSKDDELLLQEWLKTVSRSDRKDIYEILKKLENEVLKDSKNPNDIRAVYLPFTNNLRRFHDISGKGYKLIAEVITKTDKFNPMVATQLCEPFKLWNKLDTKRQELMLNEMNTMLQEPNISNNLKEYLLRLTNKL

| Compound | inhibition |
| --- | --- |
| O=C(O)CCC(=O)N1N=C(c2c(-c3ccccc3)c3cc(Cl)ccc3[nH]c2=O)CC1c1ccco1 (stereo not drawn) | 13% (inactive) |
| O=C1N=c2ccccc2=C1c1sc(=S)n(NC(=O)c2ccccc2)c1O | 13% (inactive) |
| COc1ccccc1-c1nc2ccccc2c(=O)n1NC(=O)c1cccs1 | 38% (inactive) |
| O=C(NCc1cccc(F)c1)C1CCN(S(=O)(=O)Cc2ccccc2)CC1 | 69% |
| O=C(NCCC1=CCCCC1)C1CCN(S(=O)(=O)c2ccc(Br)s2)CC1 | 45% |
| O=C1N=c2ccccc2=C1c1sc(=S)n(NC(=O)c2cccc(O)c2)c1O | 48% |
| COc1ccc(C2CC(c3c(-c4ccccc4)c4cc(Cl)ccc4[nH]c3=O)=NN2C(=O)CCC(=O)O)cc1 (stereo not drawn) | 0% (inactive) |
| O=C1/C(=C/c2cccs2)SC(=S)N1NS(=O)(=O)c1ccccc1 | 20% (inactive) |
| O=C(NCc1ccco1)C1CCCN(S(=O)(=O)c2cccc3nonc23)C1 (stereo not drawn) | 17% (inactive) |
| COc1ccc(OC)c(/C=C2\SC(=S)N(C(C(=O)O)c3ccccc3)C2=O)c1 (stereo not drawn) | 16% (inactive) |
| O=C(Nn1c(C2CCC2)nc2ccccc2c1=O)c1cccs1 | 8% (inactive) |
| CC(=O)N1N=C(c2c(O)n(C)c(=O)n(C)c2=O)CC1c1ccccc1 (stereo not drawn) | 7% (inactive) |
| O=C(O)CCC(=O)N1N=C(c2c(-c3ccccc3)c3cc(Cl)ccc3[nH]c2=O)CC1c1cccs1 (stereo not drawn) | 13% (inactive) |
